From ChEMBL document CHEMBL4706681, “New 2-Pyrazoline and Hydrazone Derivatives as Potent and Selective Monoamine Oxidase A Inhibitors” (J Med Chem, 2021) come the findings set out here.

Active and inactive are the calls of the source. No cut-off for these calls is given here.

Usually Papp stands for a coefficient for how fast a substance crosses the barrier. High values mean fast passage, low ones slow passage. In general, Ki refers to a dissociation constant, usually derived from enzyme kinetics or from competition with a known ligand.

Data set [1] in a line: Ex vivo inhibition of MAOA in CD1 mouse brain homogenates assessed as inhibition of 5-HT deamination by measuring 5-HIAA metabolite levels at 20 mg/kg, po administered as subchronic dose via gavage for 7 days and measured 1 hr post last dose by HPLC analysis (reference value: 0.18 +/- 0.01 ug/g). Format: functional. Conditions: time 7 day.
The test system of data set [2] is Mus musculus. The experiment in a line: Antidepressant-like activity in CD1 mouse assessed as reduction in immobility time at 20 mg/kg, po administered via gavage as single dose measured after 1 hr by Porsolt-forced swim test. Format: functional, organism-based.
In data set [3] the test system is Mus musculus. Briefly: Antidepressant-like activity in CD1 mouse assessed as reduction in immobility time at 20 mg/kg, po via gavage administered as […] dose for 7 days and measured 1 h post last dose by Porsolt-forced swim test. It is filed as functional, organism-based. The following applies: time 7.0 day.
A short description of data set [4]: Ex vivo inhibition of MAOA in CD1 mouse brain homogenates assessed as 5-HT levels at 20 mg/kg, po administered as subchronic dose via gavage for 7 days and measured 1 hr post last dose by ELISA kit method (reference value: 0.78 +/- 0.01 ug/g). It is filed as functional. The following applies: time 7 day. (In general: An ELISA detects its analyte on a solid surface through an enzyme-linked reagent.)

Data set [5] can be described thus: Ex vivo inhibition of MAOA in CD1 mouse brain homogenates assessed as inhibition of dopamine deamination by measuring DOPAC metabolite levels at 20 mg/kg, po administered as single acute dose via gavage and measured after 1 hr by HPLC analysis (reference value: 1.22 +/- 0.2 ug/g). It is filed as functional.
Data set [6] is described as follows: Ex vivo inhibition of MAOA in CD1 mouse brain homogenates assessed as 5-HT levels at 20 mg/kg, po administered as single acute dose via gavage and measured after 1 hr by ELISA kit method (reference value: 0.80 +/- 0.006 ug/g). Format: functional.
The nature of data set [7]: Ex vivo inhibition of MAOA in CD1 mouse brain homogenates assessed as MAOA level at 20 mg/kg, po administered administered as single acute dose via gavage and measured after 1 hr by monoamine oxidase assay (reference value: 0.40 +/- 0.012 nmol/min/mg). It is filed as functional.
The test system of data set [8] is Mus musculus. The experiment in a line: Antidepressant-like activity in po dosed CD1 mouse assessed as maximum efficacy administered as subchronic dose gavage for 7 days and measured 1 h post last dose by Porsolt-forced swim test. Format: functional. Conditions: time 7 day. The procedure, abridged:
(§1)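 Male albino CD-1 mice (20–25 g), 12 h light/dark, food and water ad libitum. Dosed by oral gavage once daily for 7 days in 200 μL 0.5% CMC; vehicle-only controls. […] Forced swim test run 1 h after the last dose. Immobility scored every 60 s over 6 min; n = 8–12.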

The subject of data set [9] is Mus musculus. Briefly: Antidepressant-like activity in CD1 mouse assessed as maximum efficacy at 20 mg/kg, po administered as subchronic dose gavage for 7 days and measured 1 h post last dose by Porsolt-forced swim test. Format: functional, organism-based. The following applies: time 7.0 day. Put shortly:
as §1

A short description of data set [10]: Ex vivo inhibition of MAOA in CD1 mouse brain homogenates assessed as assessed as inhibition of dopamine deamination by measuring DOPAC metabolite levels at 30 mg/kg, po administered as single acute dose via gavage and measured after 1 hr by HPLC analysis (reference value: 1.22 +/- 0.2 ug/g). Format: functional.
Data set [11] is described as follows: Ex vivo inhibition of MAOA in CD1 mouse brain homogenates assessed as dopamine levels at 30 mg/kg, po administered as single acute dose via gavage and measured after 1 hr by ELISA kit method (reference value: 7.08 +/- 0.58 ug/g). Format: functional.
Data set [12] is described as follows: Ex vivo inhibition of MAOA in CD1 mouse brain homogenates assessed as 5-HT levels at 30 mg/kg, po administered as single acute dose via gavage and measured after 1 hr by ELISA kit method (reference value: 0.80 +/- 0.006 ug/g). Format: functional.
The nature of data set [13]: Ex vivo inhibition of MAOA in CD1 mouse brain homogenates assessed as MAOA level at 30 mg/kg, po administered as subchronic dose via gavage for 7 days and measured 1 hr post last dose by monoamine oxidase assay (reference value: 0.40 +/- 0.005 nmol/min/mg). Format: functional. The following applies: time 7 day.
Data set [14] can be described thus: Effect on locomotor activity in CD1 mouse assessed as total distance traveled at 30 mg/kg, po administered via gavage for 7 days by open field test. It is filed as ADME, organism-based. The following applies: in vivo, 168 h, time 7 day. The procedure, abridged:
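Each mouse placed in the centre of a 50 × 50 × 30 cm black box and video-tracked; total distance travelled over 5 min; n = 8–10.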

A short description of data set [15]: Ex vivo inhibition of MAOA in CD1 mouse brain homogenates assessed as MAOA level at 30 mg/kg, po administered as single acute dose via gavage and measured after 1 hr by monoamine oxidase assay (reference value: 0.40 +/- 0.012 nmol/min/mg). It is filed as functional.
Data set [16] in a line: Permeability of compound in PBS/EtOH buffer (70:30) at 25 ug/ml incubated for 16 hrs by UV plate reader based PAMPA-BBB.
Data set [17] addresses T1, Amine oxidase [flavin-containing] B (Homo sapiens, UniProt P27338).
T1 sequence (P27338 whole entry): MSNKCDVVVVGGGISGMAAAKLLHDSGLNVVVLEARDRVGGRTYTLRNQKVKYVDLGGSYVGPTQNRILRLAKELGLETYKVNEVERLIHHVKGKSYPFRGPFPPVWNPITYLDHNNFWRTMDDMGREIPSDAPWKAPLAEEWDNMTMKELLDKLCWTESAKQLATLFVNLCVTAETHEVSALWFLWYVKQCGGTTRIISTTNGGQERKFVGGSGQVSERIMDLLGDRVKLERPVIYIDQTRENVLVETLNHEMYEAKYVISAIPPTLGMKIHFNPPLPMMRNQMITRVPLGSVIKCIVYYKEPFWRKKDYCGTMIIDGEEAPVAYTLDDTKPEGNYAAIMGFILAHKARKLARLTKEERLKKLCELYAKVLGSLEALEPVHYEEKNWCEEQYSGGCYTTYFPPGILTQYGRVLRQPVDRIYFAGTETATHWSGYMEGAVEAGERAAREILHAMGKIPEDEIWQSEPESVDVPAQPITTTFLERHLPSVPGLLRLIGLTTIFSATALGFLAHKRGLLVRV
Briefly: Inhibition of recombinant human MAO-B expressed in baculovirus infected BTI insect cells using p-tyramine as substrate incubated for 30 mins by Amplex red reagent based fluorescence analysis. Format: cell-based.

A short description of data set [18]: Ex vivo inhibition of MAOA in CD1 mouse brain homogenates assessed as inhibition of 5-HT deamination by measuring 5-HIAA metabolite levels by using at 30 mg/kg, po administered as subchronic dose via gavage for 7 days and measured 1 hr post last dose by HPLC analysis (reference value: 0.18 +/- 0.01 ug/g). Format: functional. Conditions: time 7 day.
The test system of data set [19] is Mus musculus. Briefly: Antidepressant-like activity in CD1 mouse assessed as reduction in immobility time at 30 mg/kg, po administered via gavage as single dose measured after 1 hr by Porsolt-forced swim test. Format: functional, organism-based.

In the case of `O=C(NCCN1CCOCC1)c1ccc(Cl)cc1` [MOCLOBEMIDE], the Activity in data set [1] came to 0.23 µg/g; in data set [4] it was 0.91 µg/g; in [5], 1.24 µg/g; in data set [6], 0.83 µg/g; in data set [7], 0.35 nmol/min/mg. In addition, the result in data set [2] and in [3] was Active. In [8], the Emax was found to be 20 mg/kg.
As for `COc1ccc(C2=NN(C(=O)Cn3c(=O)oc4ccc(C)cc43)C(c3cccc(OC)c3OC)C2)cc1` (centres undefined), in [9], the result was inactive. Moreover, the Activity in data set [10] is 1.25 µg/g; in [11], 7.13 µg/g; in data set [12] it was 1.1 µg/g; in data set [13], 0.21 nmol/min/mg; in [14], “Non-Toxic”; in data set [15], 0.23 nmol/min/mg. The Activity in data set [18] was 0.3 µg/g. In [16], this molecule registered a Papp at 16 h, 25 ug/ml of 8.05 ×10⁻⁶ cm/s. Besides, the Ki in data set [17] stood at 655 µM. Further, the result in data set [19] was Active.
